Bioassay records as filed in PubChem BioAssay.
Only some compounds are listed: those with a hit (about 1.3% of all), similar ones and a draw of the others.
LANA-H2B inh = blockers of LANA interaction with H2A/H2B – biochemical, FP readout, HTS, primary screen. inhibition, % (no concentration beside the values). 320,000 compounds, 0.6% hits. Protein LANA1 (Human herpesvirus 8 type P (isolate GK18)), Q9QR71. cell-free LANA-H2A/H2B peptide, fluorescence polarization; in the data active = inhibition mostly above about 10%, no sharp cut-off; inactive = mostly below about 6.7%
Target sequence (Q9QR71 whole entry, looked up): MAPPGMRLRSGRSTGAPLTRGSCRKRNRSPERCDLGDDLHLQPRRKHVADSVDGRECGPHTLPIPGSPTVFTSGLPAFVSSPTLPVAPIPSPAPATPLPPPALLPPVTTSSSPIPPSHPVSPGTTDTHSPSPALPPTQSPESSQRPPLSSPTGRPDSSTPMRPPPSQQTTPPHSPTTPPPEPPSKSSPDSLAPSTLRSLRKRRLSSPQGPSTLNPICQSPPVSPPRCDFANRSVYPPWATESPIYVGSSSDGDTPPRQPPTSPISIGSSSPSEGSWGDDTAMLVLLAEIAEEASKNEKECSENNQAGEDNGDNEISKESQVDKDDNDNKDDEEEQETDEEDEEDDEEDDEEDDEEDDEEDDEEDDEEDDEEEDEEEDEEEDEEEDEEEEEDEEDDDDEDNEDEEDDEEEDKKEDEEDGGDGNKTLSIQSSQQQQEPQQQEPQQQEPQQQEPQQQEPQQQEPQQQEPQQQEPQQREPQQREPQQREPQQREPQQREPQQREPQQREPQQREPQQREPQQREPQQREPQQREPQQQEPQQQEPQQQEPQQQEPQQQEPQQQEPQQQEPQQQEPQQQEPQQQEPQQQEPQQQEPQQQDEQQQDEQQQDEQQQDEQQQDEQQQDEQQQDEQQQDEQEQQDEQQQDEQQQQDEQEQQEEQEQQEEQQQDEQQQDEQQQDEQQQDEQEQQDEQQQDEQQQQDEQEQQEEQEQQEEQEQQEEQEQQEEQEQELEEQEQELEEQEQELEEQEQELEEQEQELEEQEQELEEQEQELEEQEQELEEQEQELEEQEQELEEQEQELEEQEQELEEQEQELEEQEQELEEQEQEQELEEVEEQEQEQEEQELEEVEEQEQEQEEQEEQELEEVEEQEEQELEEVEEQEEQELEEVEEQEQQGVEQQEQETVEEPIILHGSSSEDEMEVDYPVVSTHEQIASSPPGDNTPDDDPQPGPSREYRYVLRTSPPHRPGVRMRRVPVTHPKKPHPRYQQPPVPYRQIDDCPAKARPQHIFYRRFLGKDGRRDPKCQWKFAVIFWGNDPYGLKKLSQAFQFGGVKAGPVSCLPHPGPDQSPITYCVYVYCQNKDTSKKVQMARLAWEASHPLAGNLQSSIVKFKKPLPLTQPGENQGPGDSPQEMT
GSK3 alpha inh = blockers of GSK3A enzyme activity – biochemical, luminescence, cell-free homogeneous, HTS, primary screen; GSK-3 alpha kinase, ADP-Glo luminescence, 60 min; inhibition, % at 10 µM; 320,000 compounds, 0.1% hits; Glycogen synthase kinase-3 alpha (Homo sapiens), P49840;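 active = more than half of replicates show inhibition above 20%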;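 also: GST-tagged GSK-3 alpha with peptide substrate and 25 µM ATP; 0% = DMSO neutral wells and 100% = GW8510 positive control wells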
STK33 kinase inh = inhibitors of purified STK33 kinase, primary screen, biochemical, ADP-Glo luminescence, homogeneous, cell-free | 320,000 compounds, 0.073% hits | AID 2661, 2010 | MBP phosphorylation | Serine/threonine-protein kinase 33 (Homo sapiens), Q9BYT3 | inhibition, % at 10 µM;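 active = inhibition at or above 25%, using the most active replicate where run in duplicate; inactive = inhibition below 25%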
Lipid droplet = inhibitors of hepatocyte lipid droplet formation, primary screen, imaging, high-throughput imaging, BODIPY stain | 240,000 compounds, 0.4% hits | inhibition, % at 6.5 µM | AML12 mouse hepatocytes, oleate lipid droplets | AID 1656, 2009;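 active = lipid droplet intensity inhibited by at least 50%, with more than 500 cells counted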
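Technique: fluorescence imaging, 20x objective, two fields per well / Assay system: AML12 hepatocytes (mouse) / Measure: % inhibition of lipid droplet signal / Doses: 6.5 µM single-point dosing / Incubation: overnight exposure / Reagent: 100 µM oleic acid challenge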
GSK3B inh = human GSK3beta kinase inhibitors, primary screen, biochemical, cell-free homogeneous, HTS; activity score (negative = inhibition), % at 10 µM; Glycogen synthase kinase-3 beta (Homo sapiens), P49841; 300,000 compounds, 0.038% hits; GST-GSK3beta kinase, ADP-Glo luminescence, 60 min; hits give low values; AID 2097, 2009;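 active = more than half of replicate wells score below -50%, meaning over 50% inhibition versus plate controls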;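 also: 0% = median DMSO wells and -100% = median GW8510 positive control wells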
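Assay system: GST-fused GSK3beta enzyme, cell-free / Medium: Tris pH 7.5 buffer with MgCl2, DTT, BSA, heparin / Also added: peptide substrate plus 25 µM ATP (final) / Compound: 10 µM single point / Timing: kinase reaction with compound 60 min at room temperature / Detection: ADP-Glo luminescence / Benchmarks: DMSO neutral wells and GW8510 at 20 µM as positive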
H9c2 TAG inh = inhibitors of triacylglycerol accumulation, primary screen, cell-based, uHTS, fluorescence, H9c2 | 230,000 compounds, 0.66% hits | H9c2 cells, Nile Red lipid (TAG) fluorescence; cells loaded with 200 µM oleic acid | AID 651582, 2012 | inhibition, % at 12.5 µM;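 active = pattern-corrected inhibition of lipid staining of at least 50% with the nuclear-stain viability signal not falling by more than 50%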;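 also: 0% = DMSO wells and 100% = triacsin C control wells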
* hit, by the source's call; ? = inconclusive; nt = no result given; + = active, no number.

SMILES | LANA-H2B inh | GSK3 alpha inh | STK33 kinase inh | Lipid droplet | GSK3B inh | H9c2 TAG inh
CCOc1cc(C(=O)N=c2sccn2C)ccc1OC(F)F | 20* | -1 | 0 | -1 | -1 | 13
O=C1C=C(NCCc2cc(Br)c(O)c(Br)c2)C(=O)c2ncccc21 | nt | nt | nt | nt | nt | 53*
NNC(=O)CCc1nc2ccc(O)cc2[nH]1 | 13* | -1 | 0 | -38 | 0 | 7
OCCCc1nc2n(n1)C(c1cccs1)C=C(c1ccc(Br)cc1)N2 (centres undefined) | 102* | -2 | -1 | -3 | 1 | nt
Cc1ccc(-c2nnc(SCc3ccccc3F)o2)cc1 | -17 | 0 | 1 | 2 | -5 | nt
COc1cc(C2C(C#N)=C(N)Oc3c2ccc2ccccc32)ccc1OCC(=O)Nc1ccccc1C (centres undefined) | -1 | -4 | 0 | nt | 2 | nt
CCOc1ccc(NC(=O)CSc2nnc(Cn3cnc([N+](=O)[O-])n3)n2CC)cc1 | -13 | -1 | 0 | 5 | 0 | -2
O=C(O)c1ccc(O)cc1O | 28* | -1 | 0 | nt | nt | nt
Cn1cc(S(=O)(=O)N2CCc3ccccc32)cc1C(=O)NC1CCCCC1 | 3 | -1 | 0 | -33 | 0 | -8
O=C(CN1CCCC1)Nc1ccc(S(=O)(=O)N2CCCCC2)cc1 | 35* | 0 | -1 | ? | -3 | nt
NC(=S)NN=Cc1nccc2c(C(F)(F)C(F)(F)C(F)(F)F)cccc12 | nt | nt | nt | nt | nt | 74*
CN(CC(=O)NCC1CCCCC1)S(=O)(=O)c1ccc(F)cc1 | 2 | -1 | -1 | -10 | -5 | nt
CCN(CC)CCCN1C(=O)C(=O)/C(=C(/O)c2ccccc2)C1c1cc(OC)ccc1OC (centres undefined) | 17* | 1 | -1 | nt | -3 | 9
CC(=O)c1cc(-c2ccc(F)cc2)n(CCC(=O)Nc2cc(C)[nH]n2)c1C | -4 | 56* | 0 | -32 | 1 | -9
CC1(C)Cc2c(sc3c2C2=NCCN2C=N3)CS1 | -6 | 54* | -1 | 1 | -5 | 16
CC(=O)c1cccc(NC(=S)NC(=O)c2ccc(C)cc2Cl)c1 | 36* | -1 | -1 | 4 | 2 | nt
CCCCOc1ccc(C(=O)O)cc1 | 5 | -3 | -1 | 3 | 5 | -2
CCN(CC(=O)Nc1ccc(NC(C)=O)cc1)CC(=O)Nc1ccccc1C(=O)c1ccccc1 | 10* | -1 | 5 | -13 | 4 | -2
CCc1ccc(N(CC(=O)O)S(=O)(=O)c2c(C)noc2C)cc1 | -8 | 0 | 0 | 7 | 1 | nt
O=C(COC(=O)c1cccs1)Nc1ccccc1 | -3 | -3 | 0 | nt | 0 | nt
CN1/C(=C\C=C(C#N)C#N)C(C)(C)c2ccccc21 | 45* | 1 | -1 | 3 | -3 | -354
O=C1NC(Cc2c[nH]c3ccccc23)C(=O)N1CCOc1ccc(F)cc1 (centres undefined) | 0 | 1 | 0 | nt | 1 | 3
c1ccc(SC23CC4CC(CC(C4)C2)C3)nc1 | nt | nt | nt | nt | nt | -5
Cn1c(SCC(=O)Nc2ccc(N3CCOCC3)c(Cl)c2)nnc1-c1ccccc1 | 40* | -3 | -1 | nt | 2 | nt
CN(Cc1c(C(=O)N/N=C/c2ccccc2)nnn1-c1nonc1N)C1CCCCC1 | -2 | 4 | 0 | 11 | 1 | nt
SMILES | LANA-H2B inh | GSK3 alpha inh | STK33 kinase inh | Lipid droplet | GSK3B inh | H9c2 TAG inh
COc1ccc(-c2cncnc2-c2ccc(OC)cc2O)cc1 | -10 | 39 | 0 | -12 | -1 | nt
O=C(Nc1ccc(S(=O)(=O)Nc2nccs2)cc1)c1cc(-c2ccccc2Cl)nc2ccccc12 | -1 | -37 | -1 | nt | 4 | 10
CCN1C(=O)C(CC(=O)Nc2cccc(C(C)=O)c2)S/C1=N\c1ccccn1 (centres undefined) | 1 | -1 | -1 | -4 | 3 | nt
O=C([C@@H]1CCCN1C(=O)c1cccs1)N1CCN(S(=O)(=O)c2cccc(F)c2)CC1 | 11* | 2 | -2 | nt | nt | 3
O=C(O)CCCNc1cc(N2CCN(C(=O)c3ccco3)CC2)c2noc3c2c1C(=O)c1ccccc1-3 | 14 | 8 | 14 | -6 | 0 | nt
COc1ccccc1CNC(=O)COC(=O)c1cc(=O)c2ccccc2o1 | 17* | 0 | -1 | nt | nt | 8
COc1ccc(CC(=O)NC(C)CCc2ccccc2)cc1OC (centres undefined) | 2 | -2 | 0 | -17 | -4 | nt
Cc1cc(=O)oc2cc(OCC(=O)N/N=C/c3cc([N+](=O)[O-])ccc3O)ccc12 | + | 6 | 4 | -6 | 2 | nt
COC(=O)[C@]1(C)N[C@H](c2ccc(-c3ccc(OC)cc3)cc2)[C@@H]2C(=O)N(C)C(=O)[C@@H]21 | -7 | -1 | 0 | nt | nt | -3
COc1ccc(-c2ncncc2-c2ccc(OC)c(OC)c2)c(O)c1 | 0 | 52* | 0 | 2 | 3 | nt
O=C(O)Cn1cc(CN2CCOCC2)c2ccccc21 | 1 | -1 | -1 | 2 | -1 | 10
CCOC(=O)/C(=C\c1cccnc1)C(=O)c1cc(C(C)=O)c(Nc2ccccc2)s1 | -5 | -1 | -1 | -3 | -1 | 80*
CCCCC(=O)N(C)c1c(C)nc2ccc(C(=O)N3CCN(C(C)=O)CC3)cn12 | nt | nt | nt | nt | nt | -5
CCCCC(=O)Nc1ccc(NC(=O)c2ccco2)cn1 | 11* | 0 | 0 | -1 | -1 | nt
CCOc1ccc(-n2c(C)cc(C(=O)CCl)c2C)cc1 | 4 | 0 | -1 | 28 | 0 | 59*
CC(=O)c1ccc2noc(-c3ccccc3)c2c1 | -3 | 20 | 17 | 5 | -2 | 15
C[C@H]1O[C@H]1P(=O)(O)O | 33* | nt | nt | -10 | -1 | -3
